Assay results as given in ChEMBL document CHEMBL1146219, “Synthesis and evaluation of novel radioiodinated benzamides for malignant melanoma” (J Med Chem, 2007).

Columns and labels:
Conditions in all cases: in vivo
[1] = Biodistribution in melanoma of B16F0 tumor bearing C57BL/6J mouse at 0.37-0.74 MBq, iv after 1 hr; assay type: ADME, organism-based, B16-F0
Outline: (§1)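 Female C57BL/6J mice (15-18 g) were given B16F0 cells subcutaneously in the left flank (0.1 mL of 3 × 10⁶ viable cells/mL in Ca²⁺/Mg²⁺-free PBS) at 6-7 weeks and used after ten days. [¹²³I]benzamide (0.37-0.74 MBq, 100 µL, saline) was injected via the tail vein. Groups of n = 5 were killed by CO₂ and cervical dislocation. Organs were weighed and γ-counted, and the carcass was counted too.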

[2] = Biodistribution in melanoma of B16F0 tumor bearing C57BL/6J mouse at 0.37-0.74 MBq, iv after 6 hrs; assay type: ADME, organism-based, B16-F0
Outline: (§2)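 Female C57BL/6J mice (15-18 g) carrying s.c. B16F0 flank tumors (0.1 mL of 3 × 10⁶ viable cells per mL in Ca²⁺/Mg²⁺-free PBS, inoculated at 6-7 weeks, used 10 days later). [¹²³I]tracer 0.37-0.74 MBq in saline, 100 µL, tail-vein i.v. Groups of n = 5 killed at 1-72 h. Organs weighed and γ-counted, carcass activity also counted, values as %ID/g.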

[3] = Biodistribution in melanoma of B16F0 tumor bearing C57BL/6J mouse at 0.37-0.74 MBq, iv after 24 hrs; assay type: ADME, organism-based, B16-F0; outline: as §1
[4] = Biodistribution in melanoma of B16F0 tumor bearing C57BL/6J mouse at 0.37-0.74 MBq, iv after 48 hrs; assay type: ADME, organism-based, B16-F0; outline: as §1
[5] = Biodistribution in melanoma of B16F0 tumor bearing C57BL/6J mouse at 0.37-0.74 MBq, iv after 72 hrs; assay type: ADME, organism-based, B16-F0; outline: as §2
Liver [6] = assay: Biodistribution in liver of B16F0 tumor bearing C57BL/6J mouse at 0.37-0.74 MBq, iv after 6 hrs; assay type: ADME, organism-based; outline: as §1
Kidney [7] = assay: Biodistribution in kidney of B16F0 tumor bearing C57BL/6J mouse at 0.37-0.74 MBq, iv after 24 hrs; assay type: ADME, organism-based; outline: as §1
Kidney [8] = assay: Biodistribution in kidney of B16F0 tumor bearing C57BL/6J mouse at 0.37-0.74 MBq, iv after 48 hrs; assay type: ADME, organism-based; outline: as §1
Kidney [9] = assay: Biodistribution in kidney of B16F0 tumor bearing C57BL/6J mouse at 0.37-0.74 MBq, iv after 72 hrs; assay type: ADME, organism-based; outline: as §1
Lung [10] = assay: Biodistribution in lung of B16F0 tumor bearing C57BL/6J mouse at 0.37-0.74 MBq, iv after 6 hrs; assay type: ADME, organism-based; outline: as §1
Lung [11] = assay: Biodistribution in lung of B16F0 tumor bearing C57BL/6J mouse at 0.37-0.74 MBq, iv after 48 hrs; assay type: ADME, organism-based; outline: as §1
Heart [12] = assay: Biodistribution in heart of B16F0 tumor bearing C57BL/6J mouse at 0.37-0.74 MBq, iv after 1 hr; assay type: ADME, organism-based; outline: as §1
Heart [13] = assay: Biodistribution in heart of B16F0 tumor bearing C57BL/6J mouse at 0.37-0.74 MBq, iv after 24 hrs; assay type: ADME, organism-based; outline: as §1
Heart [14] = assay: Biodistribution in heart of B16F0 tumor bearing C57BL/6J mouse at 0.37-0.74 MBq, iv after 48 hrs; assay type: ADME, organism-based; outline: as §1
Heart [15] = assay: Biodistribution in heart of B16F0 tumor bearing C57BL/6J mouse at 0.37-0.74 MBq, iv after 72 hrs; assay type: ADME, organism-based; outline: as §1
Brain [16] = assay: Biodistribution in brain of B16F0 tumor bearing C57BL/6J mouse at 0.37-0.74 MBq, iv after 24 hrs; assay type: ADME, organism-based; outline: as §1
Brain [17] = assay: Biodistribution in brain of B16F0 tumor bearing C57BL/6J mouse at 0.37-0.74 MBq, iv after 72 hrs; assay type: ADME, organism-based; outline: as §1
Blood [18] = assay: Biodistribution in blood of B16F0 tumor bearing C57BL/6J mouse at 0.37-0.74 MBq, iv after 1 hr; assay type: ADME, organism-based; outline: as §1
Blood [19] = assay: Biodistribution in blood of B16F0 tumor bearing C57BL/6J mouse at 0.37-0.74 MBq, iv after 48 hrs; assay type: ADME, organism-based; outline: as §1
[20] = Biodistribution in tumor of B16F0 tumor bearing C57BL/6J mouse at 0.37-0.74 MBq, iv after 1 hr in presence of haloperidol; assay type: ADME, organism-based, B16-F0
Outline: (§3)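 B16F0 tumor-bearing C57BL/6J mice, groups of n = 5, given haloperidol 1 mg/kg i.v. 5 min before the i.v. [¹²³I]tracer (0.37-0.74 MBq). Killed at 1 or 24 h. Tissues γ-counted as for biodistribution and compared with untreated controls by one-way ANOVA, significance p < 0.01.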

[21] = Biodistribution in tumor of B16F0 tumor bearing C57BL/6J mouse at 0.37-0.74 MBq, iv after 24 hrs in presence of haloperidol; assay type: ADME, organism-based, B16-F0; outline: as §3
[22] = Biodistribution in eye of B16F0 tumor bearing C57BL/6J mouse at 0.37-0.74 MBq, iv after 1 hr in presence of haloperidol; assay type: ADME, organism-based
Outline: (§4)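 Haloperidol blocking in B16F0-bearing C57BL/6J mice: 1 mg/kg haloperidol was given iv 5 min before the iv [¹²³I]benzamide (0.37-0.74 MBq). Groups of n = 5 were killed at 1 or 24 h. Tissues were weighed and γ-counted as in the biodistribution study and compared with untreated controls by one-way ANOVA, with p < 0.01 taken as significant.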

[23] = Biodistribution in eye of B16F0 tumor bearing C57BL/6J mouse at 0.37-0.74 MBq, iv after 24 hrs in presence of haloperidol; assay type: ADME, organism-based; outline: as §4
Liver [24] = assay: Biodistribution in liver of B16F0 tumor bearing C57BL/6J mouse at 0.37-0.74 MBq, iv after 1 hr in presence of haloperidol; assay type: ADME, organism-based; outline: as §4
Liver [25] = assay: Biodistribution in liver of B16F0 tumor bearing C57BL/6J mouse at 0.37-0.74 MBq, iv after 24 hrs in presence of haloperidol; assay type: ADME, organism-based; outline: as §4
Kidney [26] = assay: Biodistribution in kidney of B16F0 tumor bearing C57BL/6J mouse at 0.37-0.74 MBq, iv after 1 hr in presence of haloperidol; assay type: ADME, organism-based; outline: as §4
Lung [27] = assay: Biodistribution in lung of B16F0 tumor bearing C57BL/6J mouse at 0.37-0.74 MBq, iv after 1 hr in presence of haloperidol; assay type: ADME, organism-based; outline: as §4
Blood [28] = assay: Biodistribution in blood of B16F0 tumor bearing C57BL/6J mouse at 0.37-0.74 MBq, iv after 24 hrs in presence of haloperidol; assay type: ADME, organism-based
Brain [29] = assay: Biodistribution in brain of B16F0 tumor bearing C57BL/6J mouse at 0.37-0.74 MBq, iv after 1 hr in presence of haloperidol; assay type: ADME, organism-based
Brain [30] = assay: Biodistribution in brain of B16F0 tumor bearing C57BL/6J mouse at 0.37-0.74 MBq, iv after 24 hrs in presence of haloperidol; assay type: ADME, organism-based
[31] = Biodistribution in melanoma of B16F0 tumor bearing C57BL/6J mouse at 0.37-0.74 MBq, iv after 3 hrs; assay type: ADME, organism-based, B16-F0; outline: as §1
Liver [32] = assay: Biodistribution in liver of B16F0 tumor bearing C57BL/6J mouse at 0.37-0.74 MBq, iv after 3 hrs; assay type: ADME, organism-based; outline: as §1
Lung [33] = assay: Biodistribution in lung of B16F0 tumor bearing C57BL/6J mouse at 0.37-0.74 MBq, iv after 3 hrs; assay type: ADME, organism-based; outline: as §1

**Q.** With CCCCN(C)CCCCNC(=O)c1cc([123I])c(NC(C)=O)cc1OC as the compound, how does the Drug uptake [1] read?
**A.** The Drug uptake was 5.6 % ID/g.

**Q.** What about the Drug uptake [2] of the same compound?
**A.** Its Drug uptake is 8.4 % ID/g.

**Q.** And the Drug uptake [3]?
**A.** Its Drug uptake is 6.1 % ID/g.

**Q.** And the Drug uptake [4]?
**A.** The Drug uptake was 4.6 % ID/g.

**Q.** And the Drug uptake [5]?
**A.** The Drug uptake was 2.2 % ID/g.

**Q.** And the Drug uptake (Liver [6])?
**A.** Its Drug uptake is 1.8 % ID/g.

**Q.** What about the Drug uptake (Kidney [7]) of the same compound?
**A.** Its Drug uptake is 0.12 % ID/g.

**Q.** And the Drug uptake (Kidney [8])?
**A.** Its Drug uptake is 0.07 % ID/g.

**Q.** What about the Drug uptake (Kidney [9]) of the same compound?
**A.** Its Drug uptake is 0.1 % ID/g.

**Q.** And the Drug uptake (Lung [10])?
**A.** The Drug uptake was 0.56 % ID/g.

**Q.** What about the Drug uptake (Lung [11]) of the same compound?
**A.** Its Drug uptake is 0.08 % ID/g.

**Q.** And the Drug uptake (Heart [12])?
**A.** The Drug uptake was 0.98 % ID/g.

**Q.** And the Drug uptake (Heart [13])?
**A.** Its Drug uptake is 0.12 % ID/g.

**Q.** What about the Drug uptake (Heart [14]) of the same compound?
**A.** The Drug uptake was 0.13 % ID/g.

**Q.** What about the Drug uptake (Heart [15]) of the same compound?
**A.** Its Drug uptake is 0.06 % ID/g.

**Q.** What about the Drug uptake (Brain [16]) of the same compound?
**A.** The Drug uptake was 0.01 % ID/g.

**Q.** What about the Drug uptake (Brain [17]) of the same compound?
**A.** The Drug uptake was 0.01 % ID/g.

**Q.** And the Drug uptake (Blood [18])?
**A.** Its Drug uptake is 1.2 % ID/g.

**Q.** And the Drug uptake (Blood [19])?
**A.** Its Drug uptake is 0.04 % ID/g.

**Q.** And the Drug uptake [20]?
**A.** The Drug uptake was 6.1 % ID/g.

**Q.** What about the Drug uptake [21] of the same compound?
**A.** Its Drug uptake is 4.5 % ID/g.

**Q.** What about the Drug uptake [22] of the same compound?
**A.** The Drug uptake was 16.9 % ID/g.

**Q.** What about the Drug uptake [23] of the same compound?
**A.** The Drug uptake was 18.7 % ID/g.

**Q.** What about the Drug uptake (Liver [24]) of the same compound?
**A.** The Drug uptake was 15.6 % ID/g.

**Q.** What about the Drug uptake (Liver [25]) of the same compound?
**A.** Its Drug uptake is 0.3 % ID/g.

**Q.** What about the Drug uptake (Kidney [26]) of the same compound?
**A.** Its Drug uptake is 17.3 % ID/g.

**Q.** And the Drug uptake (Lung [27])?
**A.** Its Drug uptake is 1.54 % ID/g.

**Q.** What about the Drug uptake (Blood [28]) of the same compound?
**A.** Its Drug uptake is 0.02 % ID/g.

**Q.** What about the Drug uptake (Brain [29]) of the same compound?
**A.** The Drug uptake was 0.06 % ID/g.

**Q.** What about the Drug uptake (Brain [30]) of the same compound?
**A.** The Drug uptake was 0.002 % ID/g.

**Q.** What about the Drug uptake [31] of the same compound?
**A.** Its Drug uptake is 9.7 % ID/g.

**Q.** And the Drug uptake (Liver [32])?
**A.** The Drug uptake was 5 % ID/g.

**Q.** What about the Drug uptake (Lung [33]) of the same compound?
**A.** The Drug uptake was 0.95 % ID/g.
